Assay results published in ChEMBL document CHEMBL4130629 (J Med Chem, 2018).
In brackets after ≈: the same amount, converted by molar mass. One block for each compound: values may come before it.

Tests used:
MT2 = test: Cytotoxicity against human MT2 cells assessed as decrease in cell viability after 3 days […]; assay type: functional; conditions: MT2, 72 h
[1] = Permeability in human Caco2 cells; assay type: ADME, cell-based; conditions: Caco-2, read-out: permeability
[2] = Metabolic stability in human liver microsomes assessed as parent compound remaining after 10 mins; assay type: ADME, microsome; conditions: read-out: Stability
In short: (§1)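 Compound at 3 μM was incubated with human or rat liver microsomes, and the percentage of parent compound remaining was measured after 10 min.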

[3] = Metabolic stability in rat liver microsomes assessed as parent compound remaining after 10 mins; assay type: ADME, microsome; conditions: read-out: Stability; in short: as §1
[4] = Oral bioavailability in Sprague-Dawley rat at 5 mg/kg; assay type: ADME, organism-based; conditions: in vivo
In short: (§2)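 Male Sprague-Dawley rats (300−350 g) with jugular vein and/or bile duct cannulas, n = 3 per route; dosed as a solution in PEG-400/ethanol (90/10). The iv dose was 1 mg/kg given as a 0.5 min bolus, with jugular blood sampled from 2 to 1440 min. The po dose was 5 mg/kg after an overnight fast, sampled from 15 to 1440 min. Plasma was taken from EDTA blood.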

[5] = AUC in Sprague-Dawley rat at 5 mg/kg, po after 24 hrs; assay type: ADME, organism-based; set-up: time < 24 hr, dose 5 mg/kg, route oral; conditions: in vivo; in short: as §2
[6] = Volume of distribution at steady state in Sprague-Dawley rat at 1 mg/kg, iv; assay type: ADME, organism-based; conditions: in vivo, read-out: Vdss; in short: as §2
[7] = Half life in Sprague-Dawley rat at 1 mg/kg, iv; assay type: ADME, organism-based; conditions: in vivo
Cytochrome P450 3A4 = Cytochrome P450 3A4 (Homo sapiens, UniProt P08684); test: Inhibition of CYP3A4 (unknown origin); assay type: ADME
[8] = test system: Human immunodeficiency virus 1; test: Antiviral activity against ENV pseudotyped CCR5-tropic HIV1 […] infected in human HeLa67 cells after 3 days by luciferase reporter gene assay; assay type: functional, organism-based; conditions: Human immunodeficiency virus 1, HeLa67, 72 h
In short: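 Single-cycle infection with env-deleted, luciferase-reporter HIV-1 pseudotyped with the JRFL (CCR5) envelope, supplied by transfection; viral titers normalized by luminescence without compound. HeLa 67 cells were infected in the presence of compounds given as 3-fold serial dilutions made from 30 mM DMSO stocks.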

[9] = Aqueous solubility of the compound at pH 1.5 to 8.2; assay type: physicochemical; conditions: buffer
In short: (§3)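 Aqueous solubility was measured across pH 1.5–8.2 at room temperature. Solution stability under acidic and neutral conditions, and solid-state stability, were followed for at least 24 h at 37 °C.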

[10] = Stability of the compound under acidic condition at 37 degC after 24 hrs; assay type: physicochemical; in short: as §3
[11] = Stability of the compound under neutral condition at 37 degC after 24 hrs; assay type: physicochemical; in short: as §3
[12] = Stability of the compound in solid state at 37 degC after 24 hrs; assay type: physicochemical; in short: as §3
[13] = target: T1, Alkaline phosphatase, placental type (Homo sapiens, UniProt P05187); test: Prodrug activation assessed as human placental alkaline phosphatase mediated BMS-626529 formation; conditions: isolated protein
[14] = target: T1, Alkaline phosphatase, placental type; test: Prodrug activation in human hepatocytes assessed as BMS-626529 formation; assay type: cell-based
[15] = Prodrug activation in Sprague-Dawley rat plasma assessed as BMS-626529 formation at <= 25 mg/kg, po after 3 hrs; assay type: organism-based; conditions: in vivo
In short: (§4)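 Rats were dosed orally with parent (solution in PEG-400/EtOH/0.1 N NaOH at ≤25 mg/kg; suspension at 200 mg/kg) or with prodrug as an aqueous solution. Plasma AUC of the parent drug was compared between the two.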

[16] = Prodrug activation in Sprague-Dawley rat plasma assessed as BMS-626529 formation at 200 mg/kg, po after 3 hrs; assay type: organism-based; conditions: in vivo; in short: as §4
Canis familiaris [17] = test: Toxicity in beagle dog assessed as rapid emesis at 250 mg/kg, po qd; assay type: organism-based, Canis lupus familiaris; conditions: in vivo
[18] = Prodrug activation in beagle dog plasma assessed as BMS-626529 formation 46 mg/kg, po bid; assay type: organism-based, Canis lupus familiaris; conditions: in vivo
Homo sapiens = test: Prodrug activation in normal healthy human assessed as BMS-626529 formation at 100 to 1000 mg dosed as standard capsule formulation; assay type: organism-based; conditions: in vivo, po
In short: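 Single ascending dose phase 1 trial in normal healthy volunteers: prodrug given as a standard capsule at 100, 200, 400, 600, 800 and 1000 mg. Plasma exposure of the parent drug was measured.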

[19] = Prodrug activation in beagle dog plasma assessed as BMS-626529 formation 125 mg/kg, po bid; assay type: organism-based, Canis lupus familiaris; conditions: in vivo
[20] = Aqueous solubility of the compound at pH 1; assay type: physicochemical; conditions: buffer
In short: (§5)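 Crystalline solid sample; aqueous solubility measured in buffers at the stated pH.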

[21] = Aqueous solubility of the compound at pH 10; assay type: physicochemical; conditions: buffer; in short: as §5
[22] = AUC in beagle dog at 5 mg/kg, po; assay type: ADME, organism-based, Canis lupus familiaris; conditions: in vivo
In short: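 Crossover study in three male beagle dogs (12 ± 0.4 kg) with a one-week washout between routes; dosed in PEG-400/ethanol (90/10) with pH adjusted by 0.1 N NaOH. After an overnight fast, 5 mg/kg was given by oral gavage. Serial blood was drawn before dosing and at 15–1440 min.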

[23] = test system: Human immunodeficiency virus 1; test: Antiviral activity against recombinant pseudotyped HIV1 subtype B infected in human U87 cells expressing CD4/CCR5/CXCR4 by luciferase reporter gene assay; assay type: functional, organism-based; conditions: Human immunodeficiency virus 1, subtype B, U-87 MG
[24] = test system: Human immunodeficiency virus 1; test: Antiviral activity against recombinant pseudotyped HIV1 subtype A infected in human U87 cells expressing CD4/CCR5/CXCR4 by luciferase reporter gene assay; assay type: functional, organism-based; conditions: Human immunodeficiency virus 1, subtype A, U-87 MG
[25] = test system: Human immunodeficiency virus 1; test: Antiviral activity against recombinant pseudotyped HIV1 subtype C infected in human U87 cells expressing CD4/CCR5/CXCR4 by luciferase reporter gene assay; assay type: functional, organism-based; conditions: Human immunodeficiency virus 1, subtype C, U-87 MG
Rattus norvegicus = test: Oral bioavailability in Sprague-Dawley rat assessed as BMS-626529 formation at 5 mg/kg; assay type: ADME, organism-based; conditions: in vivo
Canis familiaris [26] = test: Oral bioavailability in beagle dog assessed as BMS-626529 formation at 5 mg/kg; assay type: ADME, organism-based, Canis lupus familiaris; conditions: in vivo
Cynomolgus monkey = test: Oral bioavailability in cynomolgus monkey assessed as BMS-626529 formation at 5 mg/kg administered via gavage; assay type: ADME, organism-based, Macaca fascicularis; conditions: in vivo
[27] = Drug uptake in Sprague-Dawley rat plasma assessed as BMS-626529 level at <= 25 mg/kg, po after 3 hrs; assay type: ADME, organism-based; conditions: in vivo; in short: as §4
[28] = Drug uptake in Sprague-Dawley rat plasma assessed as BMS-626529 level at 200 mg/kg, po after 3 hrs; assay type: ADME, organism-based; conditions: in vivo
[29] = target: Envelope glycoprotein gp160 (Human immunodeficiency virus 1) (UniProt Q6QLK5); test: Binding affinity to HIV-1 JRFL gp120 assessed as half life for dissociation
[30] = Half life in human liver microsomes; assay type: ADME, microsome
[31] = Protein binding in human plasma; assay type: ADME, cell-free; conditions: read-out: PPB (converted)
[32] = AUC in cynomolgus monkey at 5 mg/kg, po administered via gavage; assay type: ADME, organism-based, Macaca fascicularis; conditions: in vivo
In short: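 Crossover study in three male cynomolgus monkeys (10 ± 0.8 kg) with a one-week washout between routes; dosed in PEG-400/ethanol (90/10) with pH adjusted by 0.1 N NaOH. After an overnight fast, 5 mg/kg was given by oral gavage. Serial blood was drawn before dosing and at 15–1440 min.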

[33] = test system: Human immunodeficiency virus 1; test: Antiviral activity against HIV1 infected in patients assessed as reduction in plasma viral load by measuring log10 viral copies at 800 mg, bid measured at day 8 (reference value: 0.02 log10 copies/ml); assay type: functional
[34] = test system: Human immunodeficiency virus 1; test: Antiviral activity against HIV1 infected in patients assessed as reduction in plasma viral load by measuring log10 viral copies at 1800 mg, bid measured at day 8; assay type: functional
[35] = test system: Human immunodeficiency virus 1; test: Antiviral activity against HIV1 infected in patients assessed as reduction in maxmum viral RNA by measuring log10 viral copies at 800 mg, bid measured at day 8; assay type: functional
[36] = test system: Human immunodeficiency virus 1; test: Antiviral activity against HIV1 infected in patients assessed as reduction in maxmum viral RNA by measuring log10 viral copies at 1800 mg, bid measured at day 8; assay type: functional
[37] = target: Envelope glycoprotein gp160 (Human immunodeficiency virus 1, UniProt Q6QLK5); test: Inhibition of [3H]BMS-488043 binding to HIV-1 JRFL gp120 after 1 hr by scintillation counting method
[38] = test system: Human immunodeficiency virus 1; test: Selectivity ratio of EC50 for ENV pseudotyped CCR5-tropic HIV1 […] in presence of 40%human serum to EC50 for ENV pseudotyped CCR5-tropic HIV1 […] in absence of 40%human serum; assay type: functional
In short: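 Single-cycle assay: env-deleted HIV-1 firefly-luciferase reporter virus pseudotyped by transfection with the JRFL (CCR5-tropic) envelope; HeLa 67 cells infected with compound (DMSO stocks, 3-fold serial dilutions). Luciferase read 3 days post-infection.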

Envelope glycoprotein gp160 (Human immunodeficiency virus 1), sequence (Q6QLK5 1-814): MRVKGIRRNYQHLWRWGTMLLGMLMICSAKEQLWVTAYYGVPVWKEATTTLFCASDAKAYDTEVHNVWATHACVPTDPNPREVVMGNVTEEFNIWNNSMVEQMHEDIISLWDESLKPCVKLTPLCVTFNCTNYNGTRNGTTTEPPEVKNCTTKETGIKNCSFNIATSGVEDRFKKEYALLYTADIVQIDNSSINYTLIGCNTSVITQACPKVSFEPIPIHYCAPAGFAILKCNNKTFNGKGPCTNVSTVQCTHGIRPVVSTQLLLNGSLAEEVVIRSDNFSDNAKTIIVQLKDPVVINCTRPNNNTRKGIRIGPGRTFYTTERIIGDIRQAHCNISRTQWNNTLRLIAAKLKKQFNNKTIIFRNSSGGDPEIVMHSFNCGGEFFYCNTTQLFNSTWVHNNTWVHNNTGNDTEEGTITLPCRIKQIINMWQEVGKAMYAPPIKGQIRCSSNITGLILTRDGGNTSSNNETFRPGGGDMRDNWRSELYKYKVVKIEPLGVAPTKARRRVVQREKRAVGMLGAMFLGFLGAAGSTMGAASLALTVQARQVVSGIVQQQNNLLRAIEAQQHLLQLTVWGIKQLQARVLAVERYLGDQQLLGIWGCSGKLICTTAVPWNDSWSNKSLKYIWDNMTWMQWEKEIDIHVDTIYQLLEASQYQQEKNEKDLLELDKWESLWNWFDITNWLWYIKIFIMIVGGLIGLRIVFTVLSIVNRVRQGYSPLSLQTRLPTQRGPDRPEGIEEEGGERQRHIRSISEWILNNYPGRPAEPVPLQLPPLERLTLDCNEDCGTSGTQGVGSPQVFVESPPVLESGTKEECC
T1 sequence (P05187 whole entry): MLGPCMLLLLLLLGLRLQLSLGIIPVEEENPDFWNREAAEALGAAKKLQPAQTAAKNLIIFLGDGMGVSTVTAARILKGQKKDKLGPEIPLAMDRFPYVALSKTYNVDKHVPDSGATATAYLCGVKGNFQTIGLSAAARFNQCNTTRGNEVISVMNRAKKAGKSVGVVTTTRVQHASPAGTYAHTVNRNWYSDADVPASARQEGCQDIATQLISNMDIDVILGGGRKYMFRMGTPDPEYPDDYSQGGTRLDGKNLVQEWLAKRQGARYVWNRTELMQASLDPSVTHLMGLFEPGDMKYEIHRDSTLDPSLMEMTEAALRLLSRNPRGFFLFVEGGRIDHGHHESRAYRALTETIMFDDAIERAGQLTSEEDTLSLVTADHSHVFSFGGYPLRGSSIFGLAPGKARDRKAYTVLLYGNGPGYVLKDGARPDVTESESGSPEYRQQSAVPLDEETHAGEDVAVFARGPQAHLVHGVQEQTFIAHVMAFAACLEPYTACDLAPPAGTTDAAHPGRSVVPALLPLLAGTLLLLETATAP
Envelope glycoprotein gp160, sequence (Q6QLK5 whole entry): as the sequence (Q6QLK5 1-814) above
Cytochrome P450 3A4, sequence (P08684 whole entry): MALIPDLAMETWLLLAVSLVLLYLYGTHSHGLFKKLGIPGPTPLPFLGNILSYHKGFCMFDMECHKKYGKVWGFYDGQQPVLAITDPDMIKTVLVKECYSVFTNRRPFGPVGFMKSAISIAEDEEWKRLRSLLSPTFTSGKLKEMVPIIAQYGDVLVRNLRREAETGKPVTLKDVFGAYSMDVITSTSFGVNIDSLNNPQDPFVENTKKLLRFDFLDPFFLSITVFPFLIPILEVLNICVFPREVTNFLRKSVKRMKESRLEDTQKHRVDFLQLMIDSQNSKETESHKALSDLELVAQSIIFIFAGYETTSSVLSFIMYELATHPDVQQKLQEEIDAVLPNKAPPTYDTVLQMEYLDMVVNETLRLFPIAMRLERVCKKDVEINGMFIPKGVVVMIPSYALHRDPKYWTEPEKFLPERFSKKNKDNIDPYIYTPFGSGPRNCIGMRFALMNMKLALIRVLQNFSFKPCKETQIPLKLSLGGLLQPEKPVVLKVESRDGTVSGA

Papp [1]: 146 nm/s
remaining at 10 min [2]: 83%
remaining at 10 min [3]: 97%
bioavailability [4]: 90%
AUC at 24 h [5]: 48.7 µM·h
Vd [6]: 0.4 L/kg
half-life [7]: 2.6 h
IC50 (Cytochrome P450 3A4): 1000 nM
EC50 [8]: 0.09 nM
SMILES: COc1cnc(-n2cncn2)c2[nH]cc(C(=O)C(=O)N3CCN(C(=O)c4ccccc4)CC3)c12
CC50 (MT2): > 300000 nM

solubility [9]: > 11 mg/mL
Stability [10]: Stable
Stability [11]: Stable
Stability [12]: Stable
Drug metabolism [13]: Metabolite_Detected
Drug metabolism [14]: Metabolite_Detected
Drug metabolism [15]: Metabolite_Detected
Drug metabolism [16]: Metabolite_Detected
Drug metabolism [18]: Metabolite_Detected
Drug metabolism (Homo sapiens): Dose-dependent effect
Drug metabolism [19]: Metabolite_Detected
SMILES: COc1cnc(-n2cnc(C)n2)c2c1c(C(=O)C(=O)N1CCN(C(=O)c3ccccc3)CC1)cn2COP(=O)(O)O.NC(CO)(CO)CO [FOSTEMSAVIR TROMETHAMINE]
Activity (Canis familiaris [17]): Toxic

Papp [1]: 182 nm/s
AUC at 24 h [5]: 111 µM·h
solubility [20]: 0.05 mg/mL (≈ 106 µM)
solubility [21]: 0.07 mg/mL (≈ 148 µM)
AUC [22]: 61 µM·h
IC50 [23]: 4.59 nM
IC50 [24]: 87.9 nM
IC50 [25]: 7.09 nM
bioavailability (Rattus norvegicus): 80 to 122%
bioavailability (Canis familiaris [26]): 80 to 122%
bioavailability (Cynomolgus monkey): 80 to 122%
Drug uptake [27]: Active
Drug uptake [28]: Active
T1/2 [29]: 7.63 h
SMILES: COc1cnc(-n2cnc(C)n2)c2[nH]cc(C(=O)C(=O)N3CCN(C(=O)c4ccccc4)CC3)c12
CC50 (MT2): > 300000 nM

half-life [30]: > 1.67 h
AUC at 24 h [5]: 15 µM·h
fraction unbound [31]: 0.05
AUC [22]: 43 µM·h
AUC [32]: 28 µM·h
EC50 [8]: 0.88 nM
Kd [37]: 19 nM
T1/2 [29]: 0.717 h
SMILES: COc1ncc(OC)c2c(C(=O)C(=O)N3CCN(C(=O)c4ccccc4)CC3)c[nH]c12
CC50 (MT2): > 300000 nM
log(activity) [33]: 0.72 /ml
log(activity) [34]: 0.96 /ml
log(activity) [35]: 1.5 /ml
log(activity) [36]: 1.32 /ml
Ratio EC50 [38]: 1.9 - 3.7
